Test [1] deals with T1, GST-PDZ 1+2+3 fusion protein of hDlg (Homo sapiens, UniProt Q12959). Kind of test: Solution nitrocellulose filter ATP-binding assay, GST-PDZ1+2+3 of hDlg. The note with it: Scatchard analysis, Fig. 4 inset. In a few lines:
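Scatchard: 2.0 µg glutathione-eluted, dialysed GST-PDZ1+2+3 incubated in solution with increasing ATP concentrations plus [γ-32P]ATP, 3 h on ice in Hepes pH 7.6 buffer containing 1.0 mM MgCl2. Bound label captured on nitrocellulose filter, washed, scintillation-counted. Parallel GST control at each ATP concentration; cold ATP quantified by absorbance at 259 nm; each value is the average of duplicates.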

The test system of the next test is PDZ 3 domain of hDlg. Briefly: Solution filter ATP-binding assay, PDZ3 of hDlg. Conditions: 100 nM cold ATP, pH 7.6, 3 h on ice, Fig. 3 B. More on the design: species or system human. In a few lines: (§1)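 Solution assay: purified protein (GST fusions eluted from glutathione beads with 5.0 mM reduced glutathione, then dialysed into binding buffer) incubated with [γ-32P]ATP (100-500 nCi) plus 100 nM cold ATP. Buffer: 10 mM Hepes pH 7.6, 50 mM KCl, 75 mM NaCl, 1.0 mM MgCl2, 1.0 mM EGTA. Incubated 3 h on ice, filtered through nitrocellulose, washed, scintillation-counted. GST or BSA nonspecific controls; duplicate or triplicate.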

For test [2], the system named is GST-PDZ3 fusion protein of Dlg. Briefly: In vitro ATP binding, Dlg GST-PDZ3. Also on record: species or system Drosophila. Conditions: data not shown. Summed up: as §1
The next test relates to fusion proteins. Kind of test: Competition of labeled ATP binding to fusion proteins. Conditions: excess of cold, nonlabeled competitor nucleotide.
In test [3] the target is T1, GST-PDZ 1+2+3 fusion protein of hDlg. Kind of test: Surface plasmon resonance. Conditions: 0.5 or 2.0 mM ATP-Mg2+ complex; orientation of the experiment not stated; data not shown. In kind it is binding. In general terms: In SPR one partner is held on a chip, and binding of the other changes the refractive index at the surface.
A further test concerns PDZ domains. Briefly: Nucleotide binding with radiolabeled GTP. Conditions: data not shown.

Molecules are shown by their SMILES.

T1 sequence (Q12959 201-584): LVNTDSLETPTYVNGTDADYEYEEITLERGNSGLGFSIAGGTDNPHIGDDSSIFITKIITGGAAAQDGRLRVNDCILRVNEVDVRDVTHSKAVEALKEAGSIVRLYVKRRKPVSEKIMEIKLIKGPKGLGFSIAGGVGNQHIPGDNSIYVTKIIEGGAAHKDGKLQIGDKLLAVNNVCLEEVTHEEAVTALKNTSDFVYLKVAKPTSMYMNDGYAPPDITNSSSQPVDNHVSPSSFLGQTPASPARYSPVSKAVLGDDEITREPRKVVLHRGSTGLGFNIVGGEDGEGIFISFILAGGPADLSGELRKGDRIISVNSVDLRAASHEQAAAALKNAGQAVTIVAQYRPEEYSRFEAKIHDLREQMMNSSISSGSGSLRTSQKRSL

Consider `Nc1ncnc2c1ncn2[C@@H]1O[C@H](COP(=O)(O)OP(=O)(O)OP(=O)(O)O)[C@@H](O)[C@H]1O` [ATP], for which the “ATP binding sites (Scatchard)” value in test [1] was “single class of binding sites”. Moreover, the ATP binding result is “inactive for ATP binding” in the test on PDZ 3 domain of hDlg and “binds ATP in vitro” in test [2]. Moreover, the “binding of labeled ATP in presence of competitor” value in the test with fusion proteins is given as “failed”. Further, in test [3], the “effect of ATP on GST-PDZ 1+2+3 / Kv1.4 peptide binding affinity” value is “No effect on the binding affinity”.
For `Nc1nc2c(ncn2[C@@H]2O[C@H](COP(=O)(O)OP(=O)(O)OP(=O)(O)O)[C@@H](O)[C@H]2O)c(=O)[nH]1` [GTP], the “binding of radiolabeled GTP” value with PDZ domains was “no binding”. In the test with fusion proteins, the “binding of labeled ATP in presence of competitor” value was “succeeded”.

Values taken from publication PMC2121072 (The Journal of Cell Biology, 1996).
